Activity calls are given as the source filed them. No cut-off for these calls is given here.
Experiments:
Carbonic anhydrase 1 = Carbonic anhydrase 1 (Homo sapiens, UniProt P00915); experiment: Inhibition of recombinant human carbonic anhydrase 1 incubated for 15 mins prior to testing measured for 10 to 100 secs by phenol red-based stopped-flow CO2 hydration assay
Carbonic anhydrase 9 = Carbonic anhydrase 9 (Homo sapiens, UniProt Q16790); experiment: Inhibition of recombinant human carbonic anhydrase 9 incubated for 15 mins prior to testing measured for 10 to 100 secs by phenol red-based stopped-flow CO2 hydration assay
Carbonic anhydrase 2 = Carbonic anhydrase 2 (Homo sapiens, UniProt P00918); experiment: Inhibition of recombinant human carbonic anhydrase 2 incubated for 15 mins prior to testing measured for 10 to 100 secs by phenol red-based stopped-flow CO2 hydration assay
Carbonic anhydrase 12 = Carbonic anhydrase 12 (Homo sapiens, UniProt O43570); experiment: Inhibition of recombinant human carbonic anhydrase 12 incubated for 15 mins prior to testing measured for 10 to 100 secs by phenol red-based stopped-flow CO2 hydration assay
Chain of Carbonic anhydrase 12 (O43570 whole entry): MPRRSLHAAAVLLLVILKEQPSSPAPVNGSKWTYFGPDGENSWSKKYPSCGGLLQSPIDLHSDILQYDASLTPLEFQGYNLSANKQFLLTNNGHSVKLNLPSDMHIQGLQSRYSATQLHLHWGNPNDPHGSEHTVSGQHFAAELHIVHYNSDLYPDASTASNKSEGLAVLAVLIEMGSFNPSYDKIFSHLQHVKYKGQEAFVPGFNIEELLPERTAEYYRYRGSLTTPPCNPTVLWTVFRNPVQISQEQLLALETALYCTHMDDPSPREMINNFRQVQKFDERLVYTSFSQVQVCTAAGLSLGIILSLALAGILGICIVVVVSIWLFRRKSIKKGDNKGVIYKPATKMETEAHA

[1] = Cytotoxicity against HGF cells assessed as reduction in LDH release at 0.05 to 200 uM measured after 24 hrs by CytoTox 96 nonradioactive cytotoxicity assay; format: cell-based; conditions: human
Summary of the method: (§1)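 Primary human gingival fibroblasts from healthy donors, in DMEM with 10% FBS at 37 °C, 5% CO2. Treated 24 h after seeding with 0.05–200 μM compound (DMSO final 0.2%). Supernatants collected at 24, 48 and 72 h and spun 450 g for 4 min. LDH measured by a 30-min coupled tetrazolium reaction read at 490 nm, with 690 nm as background. Given as % of lysed-cell positive control.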

[2] = Cytotoxicity against HGF cells assessed as reduction in LDH release at 0.05 to 200 uM measured after 48 to 72 hrs by CytoTox 96 nonradioactive cytotoxicity assay; format: cell-based; conditions: human; summary of the method: as §1
[3] = Cytotoxicity against HGF cells assessed as reduction in cell viability at 0.05 to 50 uM measured after 24 to 48 hrs by MTT assay; format: cell-based; conditions: human, 50 to 200 µM; in the assay text read “50 to 200 uM” for “0.05 to 50 uM”
Summary of the method: (§2)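 Gingival fibroblasts seeded and treated as for LDH: 0.05–200 μM compound, DMSO final 0.2%, read at 24, 48 and 72 h. MTT 0.5 mg/mL for 5 h at 37 °C, formazan dissolved in DMSO, read at 570 nm. Viability normalized to 0.2% DMSO control. One-way ANOVA with Tukey tests.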

[4] = Cytotoxicity against HGF cells assessed as cell viability at 100 to 200 uM measured after 24 to 48 hrs by MTT assay relative to control; format: cell-based; conditions: human, read-out: Activity; summary of the method: as §2
[5] = Cytotoxicity against HGF cells assessed as reduction in cell viability at 100 to 200 uM measured after 72 hrs by MTT assay; format: cell-based; conditions: human; summary of the method: as §2
MCF7 [6] = experiment: Chemosensitization activity in human MCF7 cells assessed as induction of morphological changes by measuring rounded cells at 100 to 200 uM measured after 72 hrs in presence of doxorubicin under hypoxic condition by phase contrast light microscopic analysis; format: functional, cell-based
Summary of the method: (§3)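 MCF7 seeded 10000/well, grown 24 h, then medium with CoCl2 100 μM for 48 h to induce hypoxia. Cells then given compound (0.05–200 μM, DMSO final 0.2%) with doxorubicin 2.5 μM for 72 h. Imaged by phase contrast light microscopy (×20) for cell shape and detachment, before the MTT step.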

MCF7 [7] = experiment: Chemosensitization activity in human MCF7 cells assessed as reduction in cell viability at 100 to 200 uM measured after 72 hrs in presence of doxorubicin under hypoxic condition by MTT assay; format: functional, cell-based
Summary of the method: (§4)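 MCF7 in DMEM high glucose with 10% FBS, 37 °C, 5% CO2. Seeded 10000/well for 24 h, then CoCl2 100 μM for 48 h (hypoxia). Treated 72 h with compound 0.05–200 μM plus doxorubicin 2.5 μM, DMSO final 0.2%. MTT 0.5 mg/mL for 5 h at 37 °C, formazan dissolved in DMSO, read at 570 nm. Normalized to DMSO+CoCl2+doxorubicin control. Three experiments; one-way ANOVA with Tukey.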

[8] = Cytotoxicity against HGF cells assessed as reduction in cell viability at 0.05 to 5 uM measured after 72 hrs by MTT assay; format: cell-based; conditions: human; summary of the method: as §2
MCF7 [9] = experiment: Chemosensitization activity in human MCF7 cells assessed as induction of morphological changes by measuring cell detachment at 100 to 200 uM measured after 72 hrs in presence of doxorubicin under hypoxic condition by phase contrast light microscopic analysis; format: functional, cell-based; summary of the method: as §3
[10] = Cytotoxicity against HGF cells assessed as reduction in cell viability at 0.05 to 200 uM measured up to 72 hrs by MTT assay; format: cell-based; conditions: human; summary of the method: as §2
[11] = Cytotoxicity against HGF cells assessed as reduction in LDH release at 0.05 to 200 uM measured up to 72 hrs by CytoTox 96 nonradioactive cytotoxicity assay; format: cell-based; conditions: human; summary of the method: as §1
MCF7 [12] = experiment: Chemosensitization activity in human MCF7 cells assessed as reduction in cell viability at 0.05 to 200 uM measured after 72 hrs in presence of doxorubicin under hypoxic condition by MTT assay; format: functional, cell-based; summary of the method: as §4
MCF7 [13] = experiment: Cytotoxicity against human MCF7 cells assessed as reduction in cell viability measured after 72 hrs under hypoxic condition by MTT assay; format: functional, cell-based; conditions: MCF7, 72 h
Summary of the method: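 MCF7 given CoCl2 100 μM for 48 h to induce hypoxia, then doxorubicin alone at 0.05–200 μM for 72 h. Viability read by MTT: 0.5 mg/mL for 5 h at 37 °C, formazan dissolved in DMSO, absorbance at 570 nm, cell-free wells as background.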

Chain of Carbonic anhydrase 1 (P00915 whole entry): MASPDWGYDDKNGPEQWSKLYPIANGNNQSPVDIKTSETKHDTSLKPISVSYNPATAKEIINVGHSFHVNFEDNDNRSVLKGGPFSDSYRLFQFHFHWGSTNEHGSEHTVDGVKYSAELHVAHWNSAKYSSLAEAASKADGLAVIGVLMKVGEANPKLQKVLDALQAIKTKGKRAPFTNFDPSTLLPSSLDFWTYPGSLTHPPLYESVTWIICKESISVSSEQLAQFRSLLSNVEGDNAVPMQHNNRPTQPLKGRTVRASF

SMILES	Ki (Carbonic anhydrase 1) [nM]	Ki (Carbonic anhydrase 9) [nM]	Ki (Carbonic anhydrase 2) [nM]	also measured
COc1ccccc1C1=NOC(CN2C(=O)c3ccccc3S2(=O)=O)C1 (configuration not stated)	> 10000	> 10000	> 10000	Ki (Carbonic anhydrase 12): 9.4 nM
O=C1c2ccccc2S(=O)(=O)N1Cc1cc(-c2cccc([N+](=O)[O-])c2)no1	> 10000	230	> 10000	–
O=C1c2ccccc2S(=O)(=O)N1CC1CC(c2ccc([N+](=O)[O-])cc2)=NO1 (configuration not stated)	> 10000	235	> 10000	–
COc1ccc(C2=NOC(CN3C(=O)c4ccccc4S3(=O)=O)C2)cc1 (configuration not stated)	> 10000	139	–	Ki (Carbonic anhydrase 12): 8.1 nM
O=C1c2ccccc2S(=O)(=O)N1C[C@H]1CC(c2ccccc2)=NO1	> 10000	30	> 10000	Ki (Carbonic anhydrase 12): 48.9 nM
COc1cccc(C2=NOC(CN3C(=O)c4ccccc4S3(=O)=O)C2)c1 (configuration not stated)	> 10000	> 10000	> 10000	–
COc1ccc(-c2cc(CN3C(=O)c4ccccc4S3(=O)=O)on2)cc1	> 10000	22.1	> 10000	Activity [1]: Toxic; Activity [2]: Non-Toxic; Activity [3]: Toxic; viability at up to 200 µM [4]: < 50%; Activity [5]: Toxic; Activity (MCF7 [6]): Active; Activity (MCF7 [7]): Active; Activity [8]: Non-Toxic; Activity (MCF7 [9]): Active
O=C1c2ccccc2S(=O)(=O)N1Cc1cc(-c2ccccn2)no1	> 10000	245	> 10000	–
O=C1c2ccccc2S(=O)(=O)N1Cc1cc(-c2cccs2)no1	> 10000	7.5	> 10000	–
O=C1c2ccccc2S(=O)(=O)N1CC1CC(c2cccnc2)=NO1 (configuration not stated)	> 10000	274	> 10000	–
O=C1c2ccccc2S(=O)(=O)N1CC1CC(c2ccccn2)=NO1 (configuration not stated)	> 10000	258	> 10000	–
O=C1c2ccccc2S(=O)(=O)N1CC1CC(c2cccc([N+](=O)[O-])c2)=NO1 (configuration not stated)	> 10000	103	> 10000	–
O=C1c2ccccc2S(=O)(=O)N1C[C@@H]1CC(c2cccs2)=NO1	365	2.4	13.1	–
O=C1c2ccccc2S(=O)(=O)N1C[C@H]1CC(c2cccs2)=NO1	358	26.4	> 10000	–
O=C1c2ccccc2S(=O)(=O)N1Cc1cc(-c2ccc([N+](=O)[O-])cc2)no1	> 10000	–	> 10000	Activity [10]: Non-Toxic; Activity [11]: Non-Toxic; Activity (MCF7 [6]): Active; Activity (MCF7 [12]): inactive; Activity (MCF7 [9]): Active
O=C1c2ccccc2S(=O)(=O)N1C[C@@H]1CC(c2ccccc2)=NO1	> 10000	29.3	> 10000	Ki (Carbonic anhydrase 12): 36.5 nM
O=C1c2ccccc2S(=O)(=O)N1Cc1cc(-c2ccccc2)no1	> 10000	50.9	> 10000	–
COc1cccc(-c2cc(CN3C(=O)c4ccccc4S3(=O)=O)on2)c1	> 10000	247	> 10000	–
COc1cccc2c1C(=O)c1c(O)c3c(c(O)c1C2=O)C[C@@](O)(C(=O)CO)C[C@@H]3O[C@H]1C[C@H](N)[C@H](O)[C@H](C)O1 [DOXORUBICIN]	–	–	–	IC50 (MCF7 [13]): 5000 to 50000 nM
COc1ccccc1-c1cc(CN2C(=O)c3ccccc3S2(=O)=O)on1	> 10000	> 10000	> 10000	–
O=C1c2ccccc2S(=O)(=O)N1Cc1cc(-c2cccnc2)no1	> 10000	86.2	> 10000	–

— ChEMBL document CHEMBL4354846, “1,3-Dipolar Cycloaddition, HPLC Enantioseparation, and Docking Studies of Saccharin/Isoxazole and Saccharin/Isoxazoline Derivatives as Selective Carbonic Anhydrase IX and XII Inhibitors” (J Med Chem, 2020)
